# Measured values taken from PubChem BioAssay AID504392 (Broad Institute, 2011).
# Active and inactive are the calls of the source.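 Rule for the calls: active = fitted curve rising past 10% caspase activation at or below the top valid dose; inactive = activity opposite to the expected rise, or the rest.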
# Test: apoptosis induction in mouse embryonic fibroblasts – cell-based, wild-type MEF, caspase luminescence, dry powder, set 2, counter-screen for Bcl2-A1 inhibitor project, dose response (AID 504392)
# Conditions: CaspaseGlo luminescence, 3 h; series mostly up to 35 µM
# In short: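 Material: unprimed wild-type MEF cells; amount: 2500 cells per well; read-out basis: caspase activation; doses: pin-transferred compound; medium: RPMI-1640 growth medium with 10% FBS; timing: 3 h compound at 37 °C, 1 h reagent at RT; signal: CaspaseGlo luminescence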
smiles,measurement,value
C/C1=C/C(=O)O[C@@H]2C[C@@H](CC[C@H](C)/C=C\CC1)O[C@@](O)(C1CSC(=O)N1)C2 (stereo partly specified),outcome,inactive
